Source: ChEMBL document CHEMBL3244095, “Synthesis and antitumor activity of 5-azacytosine arabinoside” (J Med Chem, 1979)

Key:
Mus musculus [1] = assay: Toxicity in CDF1 mouse assessed as change in body weight at 1.56 mg/kg, ip measured on day 5 relative to control; assay type: organism-based; set-up: dose 1.56 mg/kg, route intraperitoneal; settings: in vivo
How it was run: (§1)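 CDF1 mice were implanted ip with 10^5 L1210 leukemia cells on day 0. Drug in 0.9% saline was given ip once daily on days 1–9 (nine injections) in a dose-response design. Body weight was compared with untreated tumor-bearing controls. The work was done as duplicate experiments.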

L1210 [2] = assay: Antitumor activity in mouse L1210 cells allografted in CDF1 mouse assessed as increase in life span at 6.25 mg/kg, ip administered as qd for 9 days relative to control; assay type: functional; settings: 216 h, route intraperitoneal
How it was run: (§2)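 CDF1 mice inoculated ip with 10^5 L1210 leukemia cells on day 0; compounds in 0.9% saline given ip once daily days 1–9 (nine injections) across a dose-response range. Antitumor activity = mean increase in life span over untreated controls, expressed as % ILS; duplicate experiments, with drug-related deaths and weight loss monitored.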

Mus musculus [3] = assay: Toxicity in CDF1 mouse assessed as change in body weight at 6.25 mg/kg, ip measured on day 5 relative to control; assay type: organism-based; set-up: dose 6.25 mg/kg, route intraperitoneal; settings: in vivo; how it was run: as §1
[4] = Drug degradation in water solution at 25 degC after 5.5 hrs by reverse phase liquid chromatography; assay type: physicochemical; settings: read-out: Drug degradation
How it was run: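 Parent held at 25 °C and sampled over time. Its disappearance was fitted to a first-order rate equation, and the fraction lost was taken at 5.5 h from that fit.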

L1210 [5] = assay: Antitumor activity in mouse L1210 cells allografted in CDF1 mouse assessed as increase in life span at 1.56 mg/kg, ip administered as qd for 9 days relative to control; assay type: functional; settings: 216 h, route intraperitoneal; how it was run: as §2
Mus musculus [6] = assay: Toxicity in CDF1 mouse assessed as change in body weight at 3.12 mg/kg, ip measured on day 5 relative to control; assay type: organism-based; set-up: dose 3.12 mg/kg, route intraperitoneal; settings: in vivo; how it was run: as §1
L1210 [7] = assay: Antitumor activity in mouse L1210 cells allografted in CDF1 mouse assessed as increase in life span at 0.78 mg/kg, ip administered as qd for 9 days relative to control; assay type: functional; settings: 216 h, route intraperitoneal; how it was run: as §2
Mus musculus [8] = assay: Toxicity in CDF1 mouse assessed as change in body weight at 0.78 mg/kg, ip measured on day 5 relative to control; assay type: organism-based; set-up: dose 0.78 mg/kg, route intraperitoneal; settings: in vivo; how it was run: as §1
L1210 [9] = assay: Antitumor activity in mouse L1210 cells allografted in CDF1 mouse assessed as increase in life span at 3.12 mg/kg, ip administered as qd for 9 days relative to control; assay type: functional; settings: 216 h, route intraperitoneal; how it was run: as §2
Mus musculus [10] = assay: Toxicity in CDF1 mouse assessed as change in body weight at 12.5 mg/kg, ip measured on day 5 relative to control; assay type: organism-based; set-up: dose 12.5 mg/kg, route intraperitoneal; settings: in vivo; how it was run: as §1
L1210 [11] = assay: Antitumor activity in mouse L1210 cells allografted in CDF1 mouse assessed as increase in life span at 50 mg/kg, ip administered as qd for 9 days relative to control; assay type: functional; settings: 216 h, route intraperitoneal; how it was run: as §2
[12] = Drug degradation in water solution at 25 degC after 4 hrs by reverse phase liquid chromatography; assay type: physicochemical; settings: read-out: Drug degradation
How it was run: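 Nucleoside in water solution held at 25 °C; the loss of parent compound over time was measured by LC analysis. Degradation was read at 4 h.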

Mus musculus [13] = assay: Toxicity in CDF1 mouse assessed as change in body weight at 100 mg/kg, ip measured on day 5 relative to control; assay type: organism-based; set-up: dose 100 mg/kg, route intraperitoneal; settings: in vivo; how it was run: as §1
L1210 [14] = assay: Antitumor activity in mouse L1210 cells allografted in CDF1 mouse assessed as increase in life span at 100 mg/kg, ip administered as qd for 9 days relative to control; assay type: functional; settings: 216 h, route intraperitoneal; how it was run: as §2
L1210 [15] = assay: Antitumor activity in mouse L1210 cells allografted in CDF1 mouse assessed as increase in life span at 12.5 mg/kg, ip administered as qd for 9 days relative to control; assay type: functional; settings: 216 h, route intraperitoneal; how it was run: as §2
Mus musculus [16] = assay: Toxicity in CDF1 mouse assessed as change in body weight at 200 mg/kg, ip measured on day 5 relative to control; assay type: organism-based; set-up: dose 200 mg/kg, route intraperitoneal; settings: in vivo; how it was run: as §1
Mus musculus [17] = assay: Toxicity in CDF1 mouse assessed as change in body weight at 50 mg/kg, ip measured on day 5 relative to control; assay type: organism-based; set-up: dose 50 mg/kg, route intraperitoneal; settings: in vivo; how it was run: as §1
Mus musculus [18] = assay: Toxicity in CDF1 mouse assessed as change in body weight at 25 mg/kg, ip measured on day 5 relative to control; assay type: organism-based; set-up: dose 25 mg/kg, route intraperitoneal; settings: in vivo; how it was run: as §1
L1210 [19] = assay: Antitumor activity in mouse L1210 cells allografted in CDF1 mouse assessed as increase in life span at 25 mg/kg, ip administered as qd for 9 days relative to control; assay type: functional; settings: 216 h, route intraperitoneal; how it was run: as §2
L1210 [20] = assay: Antitumor activity in mouse L1210 cells allografted in CDF1 mouse assessed as increase in life span at 200 mg/kg, ip administered as qd for 9 days relative to control; assay type: functional; settings: 216 h, route intraperitoneal; how it was run: as §2
Mus musculus [21] = assay: Toxicity in CDF1 mouse assessed as change in body weight at 10 mg/kg, ip measured on day 5 relative to control; assay type: organism-based; set-up: dose 10 mg/kg, route intraperitoneal; settings: in vivo; how it was run: as §1
Mus musculus [22] = assay: Toxicity in CDF1 mouse assessed as change in body weight at 5 mg/kg, ip measured on day 5 relative to control; assay type: organism-based; set-up: dose 5 mg/kg, route intraperitoneal; settings: in vivo; how it was run: as §1
L1210 [23] = assay: Antitumor activity in mouse L1210 cells allografted in CDF1 mouse assessed as increase in life span at 20 mg/kg, ip administered as qd for 9 days relative to control; assay type: functional; settings: 216 h, route intraperitoneal; how it was run: as §2
Mus musculus [24] = assay: Toxicity in CDF1 mouse assessed as change in body weight at 40 mg/kg, ip measured on day 5 relative to control; assay type: organism-based; set-up: dose 40 mg/kg, route intraperitoneal; settings: in vivo; how it was run: as §1
L1210 [25] = assay: Antitumor activity in mouse L1210 cells allografted in CDF1 mouse assessed as increase in life span at 40 mg/kg, ip administered as qd for 9 days relative to control; assay type: functional; settings: 216 h, route intraperitoneal; how it was run: as §2
L1210 [26] = assay: Antitumor activity in mouse L1210 cells allografted in CDF1 mouse assessed as increase in life span at 5 mg/kg, ip administered as qd for 9 days relative to control; assay type: functional; settings: 216 h, route intraperitoneal; how it was run: as §2
Mus musculus [27] = assay: Toxicity in CDF1 mouse assessed as change in body weight at 20 mg/kg, ip measured on day 5 relative to control; assay type: organism-based; set-up: dose 20 mg/kg, route intraperitoneal; settings: in vivo; how it was run: as §1
Mus musculus [28] = assay: Toxicity in CDF1 mouse assessed as change in body weight at 80 mg/kg, ip measured on day 5 relative to control; assay type: organism-based; set-up: dose 80 mg/kg, route intraperitoneal; settings: in vivo; how it was run: as §1
[29] = Half life of the compound; assay type: physicochemical
L1210 [30] = assay: Antitumor activity in mouse L1210 cells allografted in CDF1 mouse assessed as increase in life span at 10 mg/kg, ip administered as qd for 9 days relative to control; assay type: functional; settings: 216 h, route intraperitoneal; how it was run: as §2
L1210 [31] = assay: Antitumor activity in mouse L1210 cells allografted in CDF1 mouse assessed as increase in life span at 80 mg/kg, ip administered as qd for 9 days relative to control; assay type: functional; settings: 216 h, route intraperitoneal; how it was run: as §2

SMILES	Activity (Mus musculus [1])	ILS at 6.25 mg/kg (L1210 [2])	Activity (Mus musculus [3])	ILS at 1.56 mg/kg (L1210 [5])	Activity (Mus musculus [6])	ILS at 0.78 mg/kg (L1210 [7])	Activity (Mus musculus [8])	ILS at 3.12 mg/kg (L1210 [9])	Activity (Mus musculus [10])	Activity (Mus musculus [13])	ILS at 12.5 mg/kg (L1210 [15])	Activity (Mus musculus [16])	Activity (Mus musculus [17])	Activity (Mus musculus [18])	ILS at 25 mg/kg (L1210 [19])	further results
Nc1ncn([C@@H]2O[C@H](CO)[C@@H](O)[C@H]2O)c(=O)n1 [AZACITIDINE]	-1.3 g	1%	-6.1 g	66%	-5.3 g	26%	-2 g	33%	Toxic	–	–	–	–	–	–	degraded at 5.5 h [4]: 15%
Nc1ncn([C@@H]2O[C@H](CO)[C@@H](O)[C@@H]2O)c(=O)n1 [FAZARABINE]	-1.3 g	41%	-2.5 g	66%	-3.3 g	39%	-1.2 g	28%	-3.7 g	-4 g	58%	-2.8 g	-3.3 g	-4 g	58%	ILS at 50 mg/kg (L1210 [11]): 92%; degraded at 4 h [12]: 15%; ILS at 100 mg/kg (L1210 [14]): 80%; ILS at 200 mg/kg (L1210 [20]): 19%
Nc1ccn([C@@H]2O[C@H](CO)[C@@H](O)[C@@H]2O)c(=O)n1 [CYTARABINE]	–	34%	0.3 g	–	0.3 g	–	–	28%	-0.4 g	Non-toxic	91%	Non-toxic	-1.8 g	0 g	121%	Activity (Mus musculus [21]): -0.2 g; Activity (Mus musculus [22]): 0.4 g; ILS at 20 mg/kg (L1210 [23]): 127%; Activity (Mus musculus [24]): -1 g; ILS at 40 mg/kg (L1210 [25]): 123%; ILS at 5 mg/kg (L1210 [26]): 47%; Activity (Mus musculus [27]): -0.3 g; Activity (Mus musculus [28]): -1.8 g; half-life [29]: 34 h; ILS at 10 mg/kg (L1210 [30]): 84%; ILS at 80 mg/kg (L1210 [31]): 92%
